Results on nine compounds are retold here after paper PMC8669655 (ACS Infectious Diseases, 2021).

Each structure is given as a SMILES string. Converted amounts (≈) assume the structure as drawn. “Also recorded” adds a separate entry of the source. A value given as a limit tells only on which side of the number the result lay.

Data set [1] concerns E. coli BW25113. Put plainly: MIC assay. The format is cell-based. The conditions noted are these: Escherichia coli. The method in brief: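 Broth microdilution per CLSI in LB. Test compound serially diluted twofold from a 2× stock. Inoculum from a single blood-agar colony, grown in LB at 37 °C to OD600 0.5, diluted to 2.0 × 10^6 CFU/mL stock, then added 1:1. Plates sealed with breathable seal, incubated 20 h at 37 °C, 600 rpm. MIC read visually after brief centrifugation. Six growth and six sterility controls.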

A further data set has as its system E. coli ATCC25922. Nature of the data set: Checkerboard assay with rifampicin. The format is cell-based, Escherichia coli. To be noted: E. coli ATCC25922 (wild-type). In short, it runs like this: (§1)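 Broth microdilution checkerboard in LB: serial dilutions of test compound and rifampicin combined, in triplicate. Inoculum from a single blood-agar colony, grown in LB at 37 °C to OD600 0.5, diluted to 2.0 × 10^6 CFU/mL stock, 50 μL added per 100 μL well. Sealed plates incubated 20 h, 37 °C, 600 rpm shaking. OD600 read after resuspension. FICI from MICs alone and in combination; ≤0.5 taken as synergy.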

For a further data set, the system named is E. coli W3110. Nature of the data set: Checkerboard assay with rifampicin. The format is cell-based, Escherichia coli. The conditions noted are these: E. coli W3110 (wild-type). The method in brief:
as §1

The next data set concerns E. coli 552060.1. Nature of the data set: Checkerboard assay with rifampicin. To be noted: E. coli 552060.1 (wild-type clinical isolate). The format is cell-based, Escherichia coli. The method in brief: as §1
The subject of data set [2] is E. coli EQASmcr-1 (EQAS 2016 412016126). Put plainly: Checkerboard assay with rifampicin. The format is cell-based, Escherichia coli. The conditions noted are these: E. coli EQASmcr-1 (polymyxin-resistant). The method in brief: as §1
In data set [3] the test system is E. coli EQASmcr-2 (EQAS 2016 KP37). Nature of the data set: Checkerboard assay with rifampicin. The format is cell-based, Escherichia coli. The conditions noted are these: E. coli EQASmcr-2 (polymyxin-resistant). The method in brief: as §1
Data set [4] relates to E. coli BW25113. Put plainly: OM permeabilization assay using NPN. To be noted: 60 min, relative to 100 μg/mL colistin. The format is cell-based, Escherichia coli. The method in brief:
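Log-phase cells (overnight LB culture diluted 50×, grown to OD600 0.5) pelleted and resuspended to OD600 1.0 in 5 mM HEPES with 20 mM glucose. Test compound serially diluted in triplicate. NPN stock (0.5 mM in acetone) diluted 12.5× in buffer and added. Fluorescence read after 60 min, ex 355 nm / em 420 nm. Uptake % = (F − buffer blank)/(colistin 100 μg/mL − blank) × 100. Compound + NPN no-cell controls included.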

Data set [5] deals with E. coli EQASmcr-3 (EQAS 2017 2013-SQ352). Nature of the data set: Checkerboard assay with rifampicin. The format is cell-based, Escherichia coli. To be noted: E. coli EQASmcr-3 (polymyxin-resistant), listed as pentamidine (1). In short, it runs like this:
as §1

The next data set relates to A. baumannii ATCC17978. Nature of the data set: Checkerboard assay with rifampicin. The data set is classed as cell-based, Acinetobacter baumannii. To be noted: listed as pentamidine (1). In short, it runs like this: as §1
A further data set deals with K. pneumoniae ATCC13883. Put plainly: Checkerboard assay with rifampicin. The conditions noted are these: listed as pentamidine (1). The data set is classed as cell-based, Klebsiella pneumoniae. In short, it runs like this: as §1
Another data set deals with P. aeruginosa ATCC27853. Nature of the data set: Checkerboard assay with rifampicin. The data set is classed as cell-based, Pseudomonas aeruginosa. To be noted: listed as pentamidine (1). In short, it runs like this: as §1
The test system of a further data set is rat L6 muscle cell line. The conditions noted are these: cited from earlier work.

Turning to `N=C(N)c1ccc(OCc2cccc(COc3ccc(C(=N)N)cc3)c2)cc1` [compound 22, 4,4′-((1,3-Phenylenebis(methylene))bis(oxy))dibenzimidamide], the MIC (as a rule, the least concentration at which growth counts as inhibited) against E. coli BW25113 [1] (BW25113, 20 h, compound alone) was above 200 µg/mL. In addition, the FICI in the data set with E. coli ATCC25922 is reported as 0.094; with E. coli W3110 it was 0.313; in the data set with E. coli 552060.1, 0.250; in [2] it was 0.188; in [3], 0.313. In addition, in the data set on E. coli BW25113 [4], the “NPN uptake (OM disruption), in words” value is “dose-dependent increase in the fluorescent signal; also recorded: stronger effect than PMBN”.

As to `N=C(N)c1ccc(OCCS(=O)(=O)CCOc2ccc(C(=N)N)cc2)cc1` [compound 16, 4,4′-((Sulfonylbis(ethane-2,1-diyl))bis(oxy))dibenzimidamide], the MIC with E. coli BW25113 [1] (BW25113, compound alone) was above 200 µg/mL.

For the compound `N=C(N)c1cccc(OCc2ccc(COc3cccc(C(=N)N)c3)cc2)c1` [compound 23b, 3,3′-[1,4-Phenylenebis(methyleneoxy)]dibenzenecarboximidamide], the FICI in the data set on E. coli ATCC25922 was determined as 0.156.

In the data set on E. coli BW25113 [1] (BW25113, compound alone), `N=C(N)c1ccc(OCCCOc2ccc(C(=N)N)cc2)cc1` [compound 9, 4,4′-(Propane-1,3-diylbis(oxy))dibenzimidamide] returned an MIC of at least 200 µg/mL.

With `N=C(N)c1ccc(OCCCCCOc2ccc(C(=N)N)cc2)cc1` [compound 1, 4,4′-(Pentane-1,5-diylbis(oxy))dibenzimidamide, reference compound], the MIC in the data set on E. coli BW25113 [1] (BW25113, compound alone) was at least 200 µg/mL. In addition, the FICI is given as 0.313 in the data set with E. coli ATCC25922; at most 0.188 in the data set with E. coli W3110 (listed as pentamidine (1)); 0.375 in the data set on E. coli 552060.1; at most 0.250 in [2] (listed as pentamidine (1)); 0.375 in data set [3]; at most 0.188 in [5]. In addition, the results for the FICI with A. baumannii ATCC17978, with K. pneumoniae ATCC13883 and in the data set on P. aeruginosa ATCC27853 were at most 0.125, at most 0.125 and at most 0.500, respectively.

As for `N=C(N)c1ccc(OCc2ccc3ccc(COc4ccc(C(=N)N)cc4)cc3c2)cc1` [compound 24, 4,4′-((Naphthalene-2,7-diylbis(methylene))bis(oxy))dibenzimidamide], the “toxicity against a rat L6 muscle cell line” value with rat L6 muscle cell line is on record as “significant toxicity”.

In the data set with E. coli BW25113 [1] (BW25113, 20 h, compound alone), `N=C(N)c1ccc(OCc2ccccc2COc2ccc(C(=N)N)cc2)cc1` [compound 21, 4,4′-((1,2-Phenylenebis(methylene))bis(oxy))dibenzimidamide] returned a minimum inhibitory concentration (MIC) above 200 µg/mL. Moreover, the “NPN uptake (OM disruption), in words” value in the data set on E. coli BW25113 [4] is “dose-dependent increase in the fluorescent signal”.

With `N=C(N)c1ccc(OCCSCCOc2ccc(C(=N)N)cc2)cc1` [compound 15, 4,4′-((Thiobis(ethane-2,1-diyl))bis(oxy))dibenzimidamide], the MIC against E. coli BW25113 [1] (BW25113, compound alone) was above 200 µg/mL.

`N=C(N)c1ccc(OCCCCCCCOc2ccc(C(=N)N)cc2)cc1` [compound 10, 4,4′-(Heptane-1,7-diylbis(oxy))dibenzimidamide] gave an MIC against E. coli BW25113 [1] (BW25113, compound alone) of 200 µg/mL (≈ 543 µM).
